# The list is not random: actives were taken first. Their share in the collection is about 2.2%.
# EBI2 antag: antagonists of human EBI2 receptor; P32249; EBI2 beta-arrestin recruitment, luminescence, 7a,25-OHC stimulated; inhibition, % at 5 µM; hit rate 0.81% among 360,000; AID 651636; in the data active = inhibition above about 38%;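 also: enzyme fragment complementation signal reports receptor beta-arrestin coupling in cells; 0% = agonist plus DMSO wells and 100% = wells without agonist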
# HTR2A ag: activates the mouse 5-HT2A serotonin receptor | CHO-K1 mHTR2A beta-arrestin complementation, luminescence; percent of 30 µM serotonin response | activation, % at 7.6 µM | hit rate 0.66% among 360,000 | AID 624169;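 active = activation above a run cutoff, the mean activation of all tested compounds plus 3 SD, cut at about 14% in these data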;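 also: 0% = plate median of compound wells and 100% = 30 µM serotonin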
# APJ antagonist: blocks the human apelin receptor APJ; inhibition, % at 20 µM; AID 2521; hit rate 0.32% among 330,000; CHO-K1 APJ beta-arrestin complementation, luminescence; P35414;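 active = inhibition above about 40% at 20 µM, limit read from the data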;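 also: cells challenged with 10 nM apelin-13 agonist together with compound; plate controls were apelin-13 plus DMSO wells for no effect and DMSO wells lacking apelin-13 for full effect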
# Target sequence (P35414 whole entry, looked up): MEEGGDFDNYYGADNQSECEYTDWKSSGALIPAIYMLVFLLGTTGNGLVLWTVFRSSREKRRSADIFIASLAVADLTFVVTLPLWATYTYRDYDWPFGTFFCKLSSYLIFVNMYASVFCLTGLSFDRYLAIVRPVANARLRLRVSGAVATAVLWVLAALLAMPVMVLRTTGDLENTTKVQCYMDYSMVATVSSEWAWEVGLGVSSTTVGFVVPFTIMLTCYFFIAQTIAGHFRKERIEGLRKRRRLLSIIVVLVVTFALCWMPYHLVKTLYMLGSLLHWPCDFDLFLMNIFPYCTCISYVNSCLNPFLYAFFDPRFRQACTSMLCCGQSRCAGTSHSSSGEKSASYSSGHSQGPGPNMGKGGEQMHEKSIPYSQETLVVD
# APJ agonist: APJ receptor agonism; P35414; CHO-K1 APJ PathHunter beta-arrestin, luminescence; 0% DMSO wells, 100% apelin; activation, % at 20 µM; hit rate 0.11% among 330,000; AID 2520;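 active = activation more than six SD over the plate average, tested at 20 µM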;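 also: 0% = DMSO alone and 100% = apelin-13 at 10 nM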
#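 Incubation: overnight seeding, 90 min compound at 25 °C, 1 h detection; test system: PathHunter CHO-K1 APJ (AGTRL-1) beta-arrestin reporter cells; amount: 1000 cells/well; doses: one dose, 20 µM compound, 1% DMSO; measured by: beta-gal luminescence; measure: agonist-driven arrestin binding to APJ; benchmarks: negative DMSO alone, positive Apelin-13 at 10 nM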
# CXCR6 inh: CXCR6 (human) receptor inhibition; O00574; inhibition, % at 20 µM; hit rate 0.36% among 360,000; CHO-K1 PathHunter CXCR6 beta-arrestin, luminescence; in the data active = inhibition above about 34%, passing the limit was not always enough;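 also: antagonist mode with CXCL16 agonist at 10 nM final; 0% = 10 nM CXCL16 with DMSO and 100% = unstimulated wells without agonist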
# CCR6 antag: blocks CCL20-driven beta-arrestin recruitment at human CCR6. inhibition, % at 20 µM. CHO-K1 CCR6 PathHunter beta-arrestin, luminescence, CCL20-stimulated. hit rate 0.49% among 340,000;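 active = compounds whose inhibition of the agonist-driven luminescence signal at 20 µM reaches about 50%, limit read from the data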;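 also: cells stimulated with CCL20 at 14 nM final; plate controls were DMSO with CCL20 for no effect and DMSO without agonist for full effect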
# Active calls of the source: *; · = no result given.
SMILES,EBI2 antag,HTR2A ag,APJ antagonist,APJ agonist,CXCR6 inh,CCR6 antag
CN(C)CCCN(C(=O)CCc1ccccc1)c1nc2ccc(Br)cc2s1,-16,-8,11,5,-5,53*
CCOC(=O)c1c(C)[nH]c(C(=O)CN2CC(C)OC(C)C2)c1C (centres undefined),0,17*,9,5,-2,-2
Cc1nc([N+](=O)[O-])c(Br)n1Cc1ccc(Cl)c(Cl)c1,50*,-4,·,·,6,8
O=C(/C=C/c1ccc2c(c1)OCCO2)N1CCN(c2ccc(F)cc2)CC1,44*,7,13,-2,-1,12
Cc1ccc(O)c(N=Nc2nccs2)c1,6,-7,-31,-9,52*,·
CC(=O)CC1OC(=O)C(Br)=C1NCc1ccccc1 (centres undefined),11,-1,40,-5,32,61*
COc1ccc(N2C(=O)C(Cl)=C(Oc3cccc(OC)c3)C2=O)cc1,13,4,3,-2,32,97*
COc1cc(/C=N/N=C(N)N)ccc1OCc1ccccc1Cl,-20,-1,-21,22*,-11,0
CC(C)NC(=O)Nc1ccc2c(c1)C(=O)N([C@@H](C)CO)C[C@H](C)[C@H](CN(C)S(=O)(=O)c1ccccc1)OCCCC[C@H](C)O2,5,-2,·,·,-7,·
COc1cc(OC)cc(-c2noc([C@H]3C[C@H](O)[C@@H](CO)O3)n2)c1,-3,7,·,·,-5,·
COc1ccc(N2CCN(Cc3nc(N)nc(Nc4ccc(C)c(Cl)c4)n3)CC2)cc1,3,0,5,-1,6,-18
Cc1ccc(-c2nc3ccc(C)cn3c2Cc2cccc(Cl)c2)cc1,35,0,·,·,31,·
CC1(C(=O)NS(=O)(=O)C2CC2)CCCN(C(=O)c2ccc3ccccc3c2)C1 (centres undefined),-2,-3,·,·,5,·
CC(C)(C)C(=O)Nc1nnc([C@H]2C[C@H](O)[C@@H](CO)O2)s1,1,5,·,·,-2,·
CC1C(c2ccccc2)N(C)C(c2ccccc2)C(C)C1(O)C#Cc1ccccc1 (centres undefined),22,-3,5,-3,6,50*
C=CCn1c(-c2ccccc2OC)n[nH]c1=S,-12,5,5,-3,0,5
Cc1ccc(S(=O)(=O)N2CCN(C(=O)c3cc(S(=O)(=O)N(C)C)ccc3N3CCCC3)CC2)c(C)c1,7,-5,-4,-3,-5,12
CC1=CN2C(=N)/C(=C/c3ccc(Sc4ccc(C)cc4)o3)C(=O)N=C2S1,0,0,26,-1,34,63*
CCOC(=O)CN(C(=O)CSc1nnc(COc2ccc(OC)cc2)n1C)c1ccccc1,52*,4,5,-3,-17,22
CC1(C)Cc2c(ccc3ccccc23)/C(=C/C(=O)N2CCCCC2)N1,24,-2,16,-9,28,64*
COc1cccc(N2CCN(c3ncnc4c3[nH]c3ccc(F)cc34)CC2C)c1 (centres undefined),-40,32*,-21,-2,-8,16
Cc1ccc(C(=O)N/C(=C\c2ccc(-c3ccc(Br)cc3)o2)C(=O)NCCCN(C)C)cc1,-16,-2,18,-1,12,70*
COc1cc(OC)cc(-c2c(Sc3ccccc3)c3cc(-c4ccc(SC)cc4)ccc3n2C)c1,-1,1,·,·,3,·
CC1CC(C)CN(CCOc2ccc(Cl)cc2Cl)C1 (centres undefined),1,-8,-8,-4,-1,16
CCC(C)n1c(SCC(=O)NC2CC2)nc2ccccc2c1=O (centres undefined),1,0,·,·,9,·
SMILES,EBI2 antag,HTR2A ag,APJ antagonist,APJ agonist,CXCR6 inh,CCR6 antag
Cc1ccc(NN2C(=O)C=C(c3ccc(Cl)cc3)C2=O)cc1,46*,4,-12,4,0,12
COc1ccc(NC(=O)Cc2ccccc2F)cn1,-8,2,13,-3,-1,9
Cc1ccc(C(=O)COC(=O)CN2C(=O)C3C4C=CC(C4)C3C2=O)cc1[N+](=O)[O-] (centres undefined),1,7,38,-11,25,38
CCc1ccc(NC(=O)c2ccc3c(c2)C(=O)N(Cc2ccco2)C3=O)cc1,84*,-1,7,-3,7,4
CC1=C(C(=O)OC2CCCC2)C(c2ccc(C)o2)C2=C(CC(c3cccs3)CC2=O)N1 (centres undefined),32,-1,4,-3,26,58*
N#CC(C#N)=C1C=CC=CN1/C(=C\c1ccco1)C(=O)c1ccc(Br)cc1,77*,5,·,·,103*,104*
O=c1[nH][nH]c2c1C(c1ccc(Cl)c(Cl)c1)OC(CCc1ccccc1)C2 (centres undefined),3,-5,·,·,-10,·
O=C(c1nnsc1S(=O)c1ccc(Cl)cc1)N1CCOCC1 (centres undefined),27,-4,24,-1,67*,74*
Cc1ccc(S(=O)(=O)N2C[C@H]3C(=O)C[C@@H](c4ccccc4C)N(S(=O)(=O)c4ccc(C)cc4)[C@H]3C[C@H]2c2ccccc2)cc1,3,1,·,·,8,·
CCCCNC(=O)C[C@@H]1C[C@@]2(C(=O)OCC)CCC=C2N(Cc2ccc(Cl)cc2Cl)C1=O,7,-3,·,·,15,·
Cc1cccc(C)c1-n1nnnc1C(c1ccnc2ccccc12)N(Cc1ccccc1)Cc1ccccc1 (centres undefined),31,5,·,·,13,·
COc1ccc(CN2CCN(C(=O)c3ccc(S(=O)(=O)N4CCCCCC4)cc3)CC2)cc1,-1,0,-18,2,1,-7
CN(C)Cc1ccccc1-c1cccc2nccn12,-6,4,·,·,-7,·
Cc1ccc(C2=CC(=O)C[C@H](c3ccc(Cl)cc3)C2)cc1,74*,-7,-8,-5,-3,24
O=C1c2ccccc2C(c2nnnn2Cc2ccccc2)N1C1CC1 (centres undefined),-5,4,·,·,4,·
O=C1NC(=S)S/C1=C\C=C\c1ccc([N+](=O)[O-])o1,4,2,·,·,33,61*
COc1ccc2c(c1)c(=O)oc1c(C)c(OCc3cc(C(=O)O)oc3C)ccc12,-1,-4,-3,-1,1,56*
CSC(=S)N/N=C(\C)c1ccccc1,-1,-4,47*,-8,37,57*
O=C(NC(=S)N1CCN(c2nc(-c3ccccc3)cs2)CC1)c1cncc(Br)c1,14,-8,7,-4,38,57*

# Screens deposited in PubChem BioAssay by several laboratories.
